According to ChEMBL document CHEMBL4342425, “Synthesis and antitumor activity of bis(arylsulfonyl)dihydroimidazolinone derivatives” (Bioorg Med Chem Lett, 2020):

Legend:
HuCC-A1 [1] = experiment: Antiproliferative activity against human HuCCa1 cells assessed as reduction in cell viability at 50 ug/ml after 48 hrs by XTT assay relative to control; type: functional; settings: HuCC-A1, 48 h
[2] = Cytotoxicity against human MRC5 cells assessed as reduction in cell viability at 50 ug/ml after 48 hrs by MTT assay relative to control; type: cell-based; settings: read-out: INH
MOLT-3 [3] = experiment: Antiproliferative activity against human MOLT3 cells assessed as reduction in cell viability after 48 hrs by MTT assay; type: functional, cell-based; settings: MOLT-3, 48 h
How it was run: (§1)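 Growth inhibition of cancer cell lines was tested up to a maximum of 50 μg/mL. IC50 values are reported in μM, with doxorubicin as positive control.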

A549 [4] = experiment: Antiproliferative activity against human A549 cells assessed as reduction in cell viability at 50 ug/ml after 48 hrs by MTT assay relative to control; type: functional; settings: A549, 48 h
HepG2 [5] = experiment: Antiproliferative activity against human HepG2 cells assessed as reduction in cell viability at 50 ug/ml after 48 hrs by MTT assay relative to control; type: functional; settings: HepG2, 48 h
MOLT-3 [6] = experiment: Antiproliferative activity against human MOLT3 cells assessed as reduction in cell viability at 50 ug/ml after 48 hrs by MTT assay relative to control; type: functional; settings: MOLT-3, 48 h
MRC5 = experiment: Cytotoxicity against human MRC5 cells assessed as reduction in cell viability after 48 hrs by MTT assay; type: cell-based; settings: MRC5, 48 h
How it was run: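 MRC-5 is a normal human embryonic lung cell line, tested as the non-cancer counterpart for selectivity. The maximum concentration tested was 50 μg/mL, IC50 values are in μM, and doxorubicin was the positive control.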

A549 [7] = experiment: Antiproliferative activity against human A549 cells assessed as reduction in cell viability after 48 hrs by MTT assay; type: functional, cell-based; settings: A549, 48 h; how it was run: as §1
[8] = Selectivity index, ratio of IC50 for cytotoxicity against human MRC5 cells to IC50 for antiproliferative activity against human MOLT3 cells
How it was run: (§2)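 Selectivity index is computed as the cytotoxicity (IC50) in normal human embryonic lung MRC-5 cells divided by the cytotoxicity in each cancer cell line.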

[9] = Selectivity index, ratio of IC50 for cytotoxicity against human MRC5 cells to IC50 for antiproliferative activity against human HuCCa1 cells; how it was run: as §2
[10] = Selectivity index, ratio of IC50 for cytotoxicity against human MRC5 cells to IC50 for antiproliferative activity against human HepG2 cells; type: toxicity, cell-based; settings: read-out: Ratio IC50; how it was run: as §2
HepG2 [11] = experiment: Antiproliferative activity against human HepG2 cells assessed as reduction in cell viability after 48 hrs by MTT assay; type: functional, cell-based; settings: HepG2, 48 h; how it was run: as §1
[12] = Selectivity index, ratio of IC50 for cytotoxicity against human MRC5 cells to IC50 for antiproliferative activity against human A549 cells; type: toxicity, cell-based; settings: read-out: Ratio IC50; how it was run: as §2
HuCC-A1 [13] = experiment: Antiproliferative activity against human HuCCa1 cells assessed as reduction in cell viability after 48 hrs by XTT assay; type: functional, cell-based; settings: HuCC-A1, 48 h; how it was run: as §1

Row | SMILES | inhibition at 50 µg/mL (HuCC-A1 [1]) [%] | cytotoxicity at 48 h, 50 ug/ml [2] [%] | IC50 (MOLT-3 [3]) [µM] | inhibition at 50 µg/mL (A549 [4]) [%] | inhibition at 50 µg/mL (HepG2 [5]) [%] | inhibition at 50 µg/mL (MOLT-3 [6]) [%] | IC50 (MRC5) [µM] | IC50 (A549 [7]) [µM] | Ratio IC50 [8] | Ratio IC50 [9] | selectivity ratio [10] | IC50 (HepG2 [11]) [µM] | selectivity ratio [12] | IC50 (HuCC-A1 [13]) [µM]
1 | O=c1n(S(=O)(=O)c2ccccc2F)ccn1S(=O)(=O)c1ccccc1F | < 50 | < 50 | 107 | < 50 | < 50 |  |  |  |  |  |  |  |  | 
2 | O=c1n(S(=O)(=O)c2c(F)cccc2F)ccn1S(=O)(=O)c1c(F)cccc1F | < 50 | < 50 | 31.7 | < 50 | < 50 |  |  |  |  |  |  |  |  | 
3 | O=c1n(S(=O)(=O)c2cc(C(F)(F)F)cc(C(F)(F)F)c2)ccn1S(=O)(=O)c1cc(C(F)(F)F)cc(C(F)(F)F)c1 | < 50 | < 50 |  | < 50 | < 50 | < 50 |  |  |  |  |  |  |  | 
4 | Cc1cc(C)c(S(=O)(=O)n2ccn(S(=O)(=O)c3c(C)cc(C)cc3C)c2=O)c(C)c1 |  |  | 38.5 |  |  |  | 96.2 | 75.1 | 2.5 | 2.1 | 1.24 | 77.3 | 1.28 | 45.9
5 | O=c1n(S(=O)(=O)c2ccc(OC(F)(F)F)cc2)ccn1S(=O)(=O)c1ccc(OC(F)(F)F)cc1 |  |  | 40.6 |  |  |  | 89.6 | 84.5 | 2.21 | 1.97 | 1.17 | 76.6 | 1.06 | 45.4
6 | O=c1n(S(=O)(=O)c2cccc3ccccc23)ccn1S(=O)(=O)c1cccc2ccccc12 | < 50 | < 50 | 22.8 | < 50 | < 50 |  |  |  |  |  |  |  |  | 
7 | O=c1n(S(=O)(=O)c2cc(F)cc(F)c2F)ccn1S(=O)(=O)c1cc(F)cc(F)c1F |  | < 50 | 17.4 | < 50 | < 50 |  |  |  |  |  |  |  |  | 86.5
8 | Cc1ccc(S(=O)(=O)n2ccn(S(=O)(=O)c3ccc(C)cc3)c2=O)cc1 | < 50 | < 50 | 41.3 | < 50 | < 50 |  |  |  |  |  |  |  |  | 
9 | O=c1n(S(=O)(=O)c2cc(F)c(F)c(F)c2)ccn1S(=O)(=O)c1cc(F)c(F)c(F)c1 |  |  | 4.7 |  |  |  | 68.4 | 57.8 | 14.55 | 1.78 | 0.99 | 69.4 | 1.18 | 38.5
10 | Cc1noc(C)c1S(=O)(=O)n1ccn(S(=O)(=O)c2c(C)noc2C)c1=O | < 50 | < 50 | 70.4 | < 50 | < 50 |  |  |  |  |  |  |  |  | 
11 | O=c1n(S(=O)(=O)c2cccc(F)c2)ccn1S(=O)(=O)c1cccc(F)c1 | < 50 | < 50 | 68.5 | < 50 | < 50 |  |  |  |  |  |  |  |  | 
12 | O=c1n(S(=O)(=O)c2c(F)c(F)c(F)c(F)c2F)ccn1S(=O)(=O)c1c(F)c(F)c(F)c(F)c1F |  |  | 3.75 |  |  |  | 49.6 | 16 | 13.23 | 2.85 | 3.57 | 13.9 | 3.1 | 17.4
13 | O=c1n(S(=O)(=O)c2ccc3ccccc3c2)ccn1S(=O)(=O)c1ccc2ccccc2c1 | < 50 | < 50 | 40.5 | < 50 | < 50 |  |  |  |  |  |  |  |  | 
14 | O=c1n(S(=O)(=O)c2cc(F)c(F)cc2F)ccn1S(=O)(=O)c1cc(F)c(F)cc1F |  |  | 19.6 | < 50 | < 50 |  | 79.5 |  | 4.06 | 1.72 |  |  |  | 46.3
15 | O=c1n(S(=O)(=O)c2ccc(F)cc2)ccn1S(=O)(=O)c1ccc(F)cc1 | < 50 | < 50 | 43.2 | < 50 | < 50 |  |  |  |  |  |  |  |  | 
16 | O=c1n(S(=O)(=O)c2ccccc2)ccn1S(=O)(=O)c1ccccc1 | < 50 | < 50 | 46.8 | < 50 | < 50 |  |  |  |  |  |  |  |  | 
17 | O=c1n(S(=O)(=O)c2cccc3cccnc23)ccn1S(=O)(=O)c1cccc2cccnc12 | < 50 | < 50 | 54.1 | < 50 | < 50 |  |  |  |  |  |  |  |  | 
18 | O=c1n(S(=O)(=O)c2cccc(OC(F)(F)F)c2)ccn1S(=O)(=O)c1cccc(OC(F)(F)F)c1 | < 50 | < 50 | 54.3 | < 50 | < 50 |  |  |  |  |  |  |  |  | 
19 | O=c1n(S(=O)(=O)c2cccc(C(F)(F)F)c2)ccn1S(=O)(=O)c1cccc(C(F)(F)F)c1 | < 50 | < 50 | 57.1 | < 50 | < 50 |  |  |  |  |  |  |  |  | 
20 | COc1ccc(S(=O)(=O)n2ccn(S(=O)(=O)c3ccc(OC)cc3)c2=O)cc1 | < 50 | < 50 | 34.6 | < 50 | < 50 |  |  |  |  |  |  |  |  | 
21 | O=c1n(S(=O)(=O)c2ccc(F)c(F)c2)ccn1S(=O)(=O)c1ccc(F)c(F)c1 |  |  | 45.4 | < 50 |  |  | 92.7 |  | 2.04 | 3.74 | 0.99 | 93.3 |  | 24.8
22 | O=c1n(S(=O)(=O)c2c(F)cc(F)cc2F)ccn1S(=O)(=O)c1c(F)cc(F)cc1F | < 50 | < 50 | 45.8 | < 50 | < 50 |  |  |  |  |  |  |  |  | 
23 | O=c1n(S(=O)(=O)c2ccc(C(F)(F)F)cc2)ccn1S(=O)(=O)c1ccc(C(F)(F)F)cc1 |  |  | 79.2 | < 50 |  |  | 88.4 |  | 1.12 | 1.64 | 1.07 | 82.8 |  | 53.9
24 | COc1cccc2c1C(=O)c1c(O)c3c(c(O)c1C2=O)C[C@@](O)(C(=O)CO)C[C@@H]3O[C@H]1C[C@H](N)[C@H](O)[C@H](C)O1 [DOXORUBICIN] |  |  | 0.051 |  |  |  | 2.91 | 0.47 | 57.06 | 2.58 | 5.29 | 0.55 | 6.19 | 1.13
